Experiments:
Homo sapiens [1] = assay: Drug level in human plasma with normal renal function assessed as CMMG level at 2000 mg, po every 6 hrs measured after fifth dose by LC/MS; assay type: ADME, organism-based; details: in vivo, read-out: Drug uptake
Summary of the method: (§1)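 Six volunteers with normal renal function fasted from 8 h before to 2 h after the fifth dose. Intrathecal-catheter CSF and venous blood were sampled at 0–8 h and stored at −70°C. Noncompartmental Cmax, tmax and AUCτ (0–6 h) were derived; Cavg = AUCτ/τ.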

Homo sapiens [2] = assay: Drug level in human plasma with chronic kidney disease assessed as CMMG level at 1500 mg, po every 12 hrs measured after fifth dose by LC/MS; assay type: ADME, organism-based; details: in vivo, read-out: Drug uptake
Summary of the method: (§2)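 Three CKD adults (CrCl ~15–30 ml/min) fasted around the final dose. Lumbar intrathecal catheter CSF and EDTA venous blood were taken predose and at 0.5–8 h plus 12 h, then stored at −70°C. Metabolites in serum/CSF were measured by SPE with isotope-labelled internal standards, reversed-phase HPLC and positive-ion MRM MS.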

Homo sapiens [3] = assay: Drug level in human CSF with normal renal function assessed as CMMG level at 2000 mg, po every 6 hrs measured after fifth dose by LC/MS; assay type: ADME, organism-based; details: in vivo, read-out: Drug uptake; summary of the method: as §1
Homo sapiens [4] = assay: Drug level in human CSF with chronic kidney disease assessed as CMMG level at 1500 mg, po every 12 hrs measured after fifth dose by LC/MS; assay type: ADME, organism-based; details: in vivo, read-out: Drug uptake; summary of the method: as §2
Homo sapiens [5] = assay: Cmax in human systemic circulation with normal renal function assessed as CMMG level at 2000 mg, po every 6 hrs measured after fifth dose by LC/MS; assay type: ADME, organism-based; parameters: dose 2000 mg, route oral; details: in vivo; summary of the method: as §1
Homo sapiens [6] = assay: Cmax in human CSF with normal renal function assessed as CMMG level at 2000 mg, po every 6 hrs measured after fifth dose by LC/MS; assay type: ADME, organism-based, Cerebrospinal fluid; parameters: dose 2000 mg, route oral; details: in vivo; summary of the method: as §1
Homo sapiens [7] = assay: Cmax in human systemic circulation with chronic kidney disease assessed as CMMG level at 1500 mg, po every 12 hrs measured after fifth dose by LC/MS; assay type: ADME, organism-based; parameters: dose 1500 mg, route oral; details: in vivo; summary of the method: as §2
Homo sapiens [8] = assay: Cmax in human CSF with chronic kidney disease assessed as CMMG level at 1500 mg, po every 12 hrs measured after fifth dose by LC/MS; assay type: ADME, organism-based, Cerebrospinal fluid; parameters: dose 1500 mg, route oral; details: in vivo; summary of the method: as §2
Homo sapiens [9] = assay: Tmax in human systemic circulation with normal renal function assessed as CMMG level at 2000 mg, po every 6 hrs measured after fifth dose by LC/MS; assay type: ADME, organism-based; details: in vivo; summary of the method: as §1
Homo sapiens [10] = assay: Tmax in human CSF with normal renal function assessed as CMMG level at 2000 mg, po every 6 hrs measured after fifth dose by LC/MS; assay type: ADME, organism-based, Cerebrospinal fluid; details: in vivo; summary of the method: as §1
Homo sapiens [11] = assay: Tmax in human systemic circulation with chronic kidney disease assessed as CMMG level at 1500 mg, po every 12 hrs measured after fifth dose by LC/MS; assay type: ADME, organism-based; details: in vivo; summary of the method: as §2
Homo sapiens [12] = assay: Tmax in human CSF with chronic kidney disease assessed as CMMG level at 1500 mg, po every 12 hrs measured after fifth dose by LC/MS; assay type: ADME, organism-based, Cerebrospinal fluid; details: in vivo; summary of the method: as §2
Homo sapiens [13] = assay: AUC (0 to 6 hrs) in human systemic circulation with normal renal function assessed as CMMG level at 2000 mg, po every 6 hrs measured after fifth dose by LC/MS; assay type: ADME, organism-based, Plasma; parameters: dose 2000 mg, time < 6 hr, route oral; details: in vivo; summary of the method: as §1
Homo sapiens [14] = assay: AUC (0 to 6 hrs) in human CSF with normal renal function assessed as CMMG level at 2000 mg, po every 6 hrs measured after fifth dose by LC/MS; assay type: ADME, organism-based; parameters: time < 6 hr, dose 2000 mg, route oral; details: in vivo; summary of the method: as §1
Homo sapiens [15] = assay: AUC (0 to 12 hrs) in human systemic circulation with chronic kidney disease assessed as CMMG level at 1500 mg, po every 12 hrs measured after fifth dose by LC/MS; assay type: ADME, organism-based; parameters: dose 1500 mg, time < 12 hr, route oral; details: in vivo; summary of the method: as §2
Homo sapiens [16] = assay: AUC (0 to 12 hrs) in human CSF with chronic kidney disease assessed as CMMG level at 1500 mg, po every 12 hrs measured after fifth dose by LC/MS; assay type: ADME, organism-based; parameters: time < 12 hr, dose 1500 mg, route oral; details: in vivo; summary of the method: as §2
Homo sapiens [17] = assay: Ratio of Cmax in human CSF to Cmax in human plasma with normal renal function assessed as CMMG level at 2000 mg, po every 6 hrs measured after fifth dose by LC/MS; assay type: ADME, organism-based
Summary of the method: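 For each normal-renal-function subject, the metabolite CSF Cmax was divided by the serum Cmax from samples taken 0–8 h after the fifth dose. Both were measured by LC/MS with isotope-labelled internal standards, and the ratio is given as mean ± SD.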

Homo sapiens [18] = assay: Ratio of Cmax in human CSF to Cmax in human plasma with chronic kidney disease assessed as CMMG level at 1500 mg, po every 12 hrs measured after fifth dose by LC/MS; assay type: ADME, organism-based

concentration (Homo sapiens [1]): 2900 nM
concentration (Homo sapiens [2]): 12000 nM
concentration (Homo sapiens [3]): 70 nM
concentration (Homo sapiens [4]): 310 nM
Cmax (Homo sapiens [5]): 4100 nM
Cmax (Homo sapiens [6]): 95 nM
Cmax (Homo sapiens [7]): 15000 nM
Cmax (Homo sapiens [8]): 370 nM
Tmax (Homo sapiens [9]): 3.3 h
Tmax (Homo sapiens [10]): 1.8 h
Tmax (Homo sapiens [11]): 4.3 h
Tmax (Homo sapiens [12]): 6.7 h
AUC (Homo sapiens [13]): 17 µM·h
AUC (Homo sapiens [14]): 0.42 µM·h
AUC (Homo sapiens [15]): 148 µM·h
AUC (Homo sapiens [16]): 3.8 µM·h
Ratio (Homo sapiens [17]): 0.025
Ratio (Homo sapiens [18]): 0.025
SMILES: Nc1nc2c(ncn2COCC(=O)O)c(=O)[nH]1

— ChEMBL document CHEMBL1255392, “Pharmacokinetics of acyclovir and its metabolites in cerebrospinal fluid and systemic circulation after administration of high-dose valacyclovir in subjects with normal and impaired renal function” (Antimicrob Agents Chemother, 2010)
